NOD2-RIPK2 inh: NOD2-RIPK2 binding disruptors in cells, primary screen, fluorescence, CHO cells, BLA complementation | Receptor-interacting serine/threonine-protein kinase 2 (Homo sapiens), O43353 | CCF4 ratio | inhibition, % at 4.98 µM | 360,000 compounds, 0.38% hits | AID 624267, 2012; in the data active = inhibition above about 21%;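 also: 0% = vehicle only and 100% = reference blocker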
Hep lipid drop: inhibitors of hepatocyte lipid droplet formation, primary screen, imaging, high-throughput imaging, BODIPY stain | AML12 mouse hepatocytes, oleate lipid droplets | inhibition, % at 6.5 µM | 240,000 compounds, 0.4% hits | AID 1656, 2009;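 active = lipid droplet intensity inhibited by at least 50%, with more than 500 cells counted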
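Assay system: AML12 hepatocytes (mouse); Probe or stimulus: oleic acid at 100 µM to induce lipid droplet formation; Dosing: compound at 6.5 µM only; Schedule: compound with oleate, overnight; Detection: fluorescence imaging, 20x objective, two fields per well; Measure: % inhibition of lipid droplet signal.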
TLR9-MyD88 inh: inhibitors of TLR9-MyD88 association in cells, primary screen, cell-based, CHO, BLA complementation, fluorescence; Toll-like receptor 9 (Homo sapiens) + Myeloid differentiation primary response protein …; CCF4 FRET ratio; inhibition, % at 4.98 µM; 340,000 compounds, 0.21% hits;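 active = inhibition above the mean over all tested compounds plus 3 SD, cut at about 21% in these data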;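 also: 0% = DMSO only wells and 100% = clavulanate BLA inhibitor control wells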
TLR4-MyD88 BLA: inhibitors of TLR4-MyD88 association in cells, primary screen, cell-based, HeLa CL3-4, BLA complementation, FRET ratio | Toll-like receptor 4 (Homo sapiens) + Myeloid differentiation primary response protein … | HeLa CL3-4 TLR4/MyD88 BLA complementation | inhibition, % at 8.4 µM | 200,000 compounds, 0.18% hits; in the data active = inhibition above about 25%;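 also: 0% = vehicle and 100% = reference inhibitor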
SR-BI DiI-HDL act: activators of SR-BI mediated DiI-HDL uptake, primary screen, ldlA[mSR-BI] CHO cells, DiI fluorescence; 3 h; 100 = double the neutral-control signal; activation, % at 12.5 µM; 320,000 compounds, 0.096% hits;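 active = mean replicate activation of at least 60% and every replicate at or above 60%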;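 also: 0% = median plate neutral-control signal and 100% = twice that signal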
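Test system: SR-BI-overexpressing, LDLR-lacking CHO cells; Also added: labelled HDL, 10 µg/mL; Measured by: bottom-read cell fluorescence after medium removal, ex 550/em 595 nm; Timing: 3 h uptake period with compound, 37 °C; Buffer or medium: F12, 0.5% BSA, 25 mM HEPES; Doses: single compound concentration, delivered by pin transfer.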
SR-BI DiI inh: inhibitors of SR-BI mediated HDL lipid uptake, primary screen, ldlA[mSR-BI] cells, fluorescence, single point | inhibition, % at 12.5 µM | Scavenger receptor class B member 1 (Mus musculus), Q61009 | 320,000 compounds, 0.96% hits | ldlA[mSR-BI] CHO cells, DiI-HDL uptake fluorescence, 3 h;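 active = mean replicate inhibition of at least 70% and a set share of replicates each scoring 70 or more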;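 also: 0% = median of neutral control wells and 100% = median of positive control wells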
Target sequence (Q61009 whole entry, looked up): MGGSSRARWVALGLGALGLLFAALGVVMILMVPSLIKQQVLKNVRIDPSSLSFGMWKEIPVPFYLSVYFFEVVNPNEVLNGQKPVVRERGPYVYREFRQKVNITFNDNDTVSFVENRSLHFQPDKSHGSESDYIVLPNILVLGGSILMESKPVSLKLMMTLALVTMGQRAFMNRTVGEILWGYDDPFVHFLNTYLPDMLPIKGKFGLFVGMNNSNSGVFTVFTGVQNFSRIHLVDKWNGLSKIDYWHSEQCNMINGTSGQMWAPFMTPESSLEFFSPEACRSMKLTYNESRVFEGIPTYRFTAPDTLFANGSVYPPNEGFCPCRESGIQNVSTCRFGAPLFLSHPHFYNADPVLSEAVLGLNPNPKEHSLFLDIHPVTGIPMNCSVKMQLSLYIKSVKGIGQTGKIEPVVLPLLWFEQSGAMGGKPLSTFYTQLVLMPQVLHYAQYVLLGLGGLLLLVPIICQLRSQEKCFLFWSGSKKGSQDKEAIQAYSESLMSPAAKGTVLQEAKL
TLR9-MyD88 conf: TLR9-MyD88 association inhibitors, retest, confirmation, cell-based, CHO, BLA complementation, fluorescence, triplicate; inhibition, % at 4.98 µM; 680 compounds, 51% hits; AID 540250, 2011; shares compounds with TLR9-MyD88 inh; CCF4 FRET ratio;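 active = mean inhibition across three repeats above about 21% taken from the earlier screen, limit read from the data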;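 also: blue over green emission ratio reports constitutive TLR9 MyD88 association via BLA complementation; 0% = DMSO vehicle wells and 100% = clavulanate BLA inhibitor wells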
BLA nonselective: beta-lactamase reporter inhibitors in CHO cells, artefact control for TLR9-MyD88 binding inhibitor project, cell-based, fluorescence; shares compounds with TLR9-MyD88 inh; CHO-BLA cells, CCF4 FRET ratio, BLA reporter; inhibition, % at 4.98 µM; 680 compounds, 7% hits; AID 540251, 2011;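 active = mean inhibition above a 50% cutoff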;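 also: counterscreen of TLR9-MyD88 hits on CMV-driven BLA in CHO-K1 cells; 0% = DMSO alone and 100% = clavulanate blocking BLA; higher means less blue over green ratio so more BLA blockade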
TLR9 CHO cytotox: CHO cell viability loss – luminescence, single concentration, cytotoxicity control for TLR9-MyD88 binding inhibitor project | shares compounds with TLR9-MyD88 inh | TLR9-MyD88 CHO cells cytotoxicity | inhibition, % at 4.98 µM | 680 compounds, 39% hits | AID 588336, 2011; in the data active = inhibition above about 11%
* = called active by the depositor. An excerpt weighted towards active compounds, which were near 1.6% of everything screened.

Screening Cc1ccc(Cn2cccc2/C=C2/C(=N)N3C=CSC3=NC2=O)cc1 returned NOD2-RIPK2 inh -7, Hep lipid drop -1, TLR9-MyD88 inh 30*, TLR4-MyD88 BLA 1, SR-BI DiI-HDL act -28, SR-BI DiI inh 28, TLR9-MyD88 conf 6, BLA nonselective 11 and TLR9 CHO cytotox 16*.
Screening O=Nc1onc(-c2ccc([N+](=O)[O-])cc2)c1NO returned NOD2-RIPK2 inh 2, Hep lipid drop 8, TLR9-MyD88 inh 36*, TLR4-MyD88 BLA 7, SR-BI DiI-HDL act 14, SR-BI DiI inh -14, TLR9-MyD88 conf 4, BLA nonselective 2 and TLR9 CHO cytotox 0.
COc1ccc(CNn2c(-c3cccs3)nc3ccccc3c2=O)cc1OC was read as NOD2-RIPK2 inh -12, Hep lipid drop -8, TLR9-MyD88 inh 22*, TLR4-MyD88 BLA -1, SR-BI DiI-HDL act -35, SR-BI DiI inh 35, TLR9-MyD88 conf 1, BLA nonselective 1 and TLR9 CHO cytotox 12*.
`COc1cccc(C2CC(=O)Nc3c2c(=O)n(C)c(=O)n3C)c1OC` (stereo unspecified) gave NOD2-RIPK2 inh -9, Hep lipid drop 4, TLR9-MyD88 inh 24*, TLR4-MyD88 BLA -15, SR-BI DiI-HDL act 6, SR-BI DiI inh -6, TLR9-MyD88 conf -2, BLA nonselective -3 and TLR9 CHO cytotox -5.
Screening Cn1cnnc1SCC(=O)c1ccc(O)c(O)c1 returned NOD2-RIPK2 inh -5, Hep lipid drop 3, TLR9-MyD88 inh -2, TLR4-MyD88 BLA -2, SR-BI DiI-HDL act 9 and SR-BI DiI inh -9.
Screening O=C(Cc1nnc(NC(=O)c2ccccc2)s1)N/N=C/c1cccc(O)c1 returned NOD2-RIPK2 inh 4, Hep lipid drop 0, TLR9-MyD88 inh 7, SR-BI DiI-HDL act -46 and SR-BI DiI inh 46.
Screening O=C(CCN1C(=O)c2ccccc2C1=O)N1CCC(c2ccccc2)C1 (stereo unspecified) returned NOD2-RIPK2 inh -4, Hep lipid drop 1, TLR9-MyD88 inh -4, TLR4-MyD88 BLA -11, SR-BI DiI-HDL act 19 and SR-BI DiI inh -19.
`Cc1ccc(-c2cccc(CN3CCN(C4CCN(C(C)C)CC4)C(CCO)C3)c2)o1` (stereo unspecified) gave NOD2-RIPK2 inh -4, Hep lipid drop 0, TLR9-MyD88 inh 2, TLR4-MyD88 BLA 16, SR-BI DiI-HDL act 22 and SR-BI DiI inh -22.
Cn1ccnc1C1CCCCN1Cc1nc(-c2ccc3c(c2)OCO3)no1 (stereo unspecified) was read as NOD2-RIPK2 inh 6, Hep lipid drop -2, TLR9-MyD88 inh 2, TLR4-MyD88 BLA 7, SR-BI DiI-HDL act 20 and SR-BI DiI inh -20.
Screening CC(NC(=O)OCc1ccccc1)C(=O)Oc1cc2oc(=O)cc(-c3ccccc3)c2cc1Cl (stereo unspecified) returned NOD2-RIPK2 inh 38*, Hep lipid drop 2, TLR9-MyD88 inh 34*, TLR4-MyD88 BLA 5, SR-BI DiI-HDL act 8, SR-BI DiI inh -8, TLR9-MyD88 conf 16, BLA nonselective 22 and TLR9 CHO cytotox -10.
`Cc1ccc2sc(NNC(=O)c3cc(-c4cccs4)nc4ccccc34)nc2c1C` gave Hep lipid drop 11 and TLR4-MyD88 BLA -3.
Screening Cc1cc(C)c2nc(NNC(=O)c3cc(-c4cccs4)nc4ccccc34)sc2c1 returned NOD2-RIPK2 inh 15, TLR9-MyD88 inh 25*, TLR4-MyD88 BLA 7, SR-BI DiI-HDL act -35, SR-BI DiI inh 35, TLR9-MyD88 conf 1, BLA nonselective 4 and TLR9 CHO cytotox -2.
CCc1nc2ccc(C(=O)N3CCN(S(=O)(=O)CC)CC3)cn2c1N(CC)CCN(C)C was read as NOD2-RIPK2 inh 9.
Nc1c(C(=O)Nc2nccs2)sc2nc(-c3cccs3)cc(C(F)(F)F)c12 was read as NOD2-RIPK2 inh 19, Hep lipid drop -12, TLR9-MyD88 inh 22*, TLR4-MyD88 BLA 24, SR-BI DiI-HDL act -61, SR-BI DiI inh 61, TLR9-MyD88 conf 7, BLA nonselective 12 and TLR9 CHO cytotox -4.
O=C(N/N=C\c1c[nH]c2ccccc12)c1ccc(O)cc1 was read as NOD2-RIPK2 inh 3, Hep lipid drop 14, TLR9-MyD88 inh 21*, SR-BI DiI-HDL act -7, SR-BI DiI inh 7, TLR9-MyD88 conf 0, BLA nonselective 0 and TLR9 CHO cytotox 1.
CCc1ccc(/C=C2/C(=O)N(c3ccccc3)C(=S)N2CC(=O)OC)s1 was read as NOD2-RIPK2 inh 3, Hep lipid drop 12, TLR9-MyD88 inh 29*, TLR4-MyD88 BLA 5, SR-BI DiI-HDL act -9, SR-BI DiI inh 9, TLR9-MyD88 conf 10, BLA nonselective 33 and TLR9 CHO cytotox 2.
`C=CCCCCCCCCc1nc(SCC(=O)O)n[nH]1` gave NOD2-RIPK2 inh 1, Hep lipid drop -1, TLR9-MyD88 inh 32*, SR-BI DiI-HDL act 6, SR-BI DiI inh -6, TLR9-MyD88 conf -5, BLA nonselective -1 and TLR9 CHO cytotox 1.
`COc1ccc(CNC(=O)c2cc(-c3ccc(OC)c(OC)c3)on2)cc1` gave NOD2-RIPK2 inh -4, Hep lipid drop 4, TLR9-MyD88 inh 23*, TLR4-MyD88 BLA -5, SR-BI DiI-HDL act -7, SR-BI DiI inh 7, TLR9-MyD88 conf 1, BLA nonselective 0 and TLR9 CHO cytotox -4.
Cc1ccc(/C=N\NC(=O)CC(=O)NCCc2ccccc2)cc1 was read as NOD2-RIPK2 inh -4, Hep lipid drop -6, TLR9-MyD88 inh -2, SR-BI DiI-HDL act 8 and SR-BI DiI inh -8.
